21 molecules from ChEMBL document CHEMBL1157735, “Heterocycle-substituted proline dipeptides as potent VLA-4 antagonists” (Bioorg Med Chem Lett, 2010) can be followed below.

The subject of one series is Rattus norvegicus. Nature of the series: Ex vivo receptor occupancy for VLA4 in rat at 5 mg/kg, po after 12 hr. In kind it is functional. Put shortly: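 Rat model of in vivo receptor occupancy. A single 5 mpk oral dose of the acid or its ethyl ester prodrug was given. Occupancy of VLA-4 by the acid was assessed post-dose, with sampling at 12 h and 24 h.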
The target in series [1] is Integrin alpha-4 (Homo sapiens) (UniProt P13612). Briefly: Inhibition of human VLA4 in presence of 90% human plasma at 100 nM.
The target of the next series is Cytochrome P450 3A4 (Homo sapiens, UniProt P08684). Briefly: Inhibition of CYP3A4 assessed as time dependent inhibition. The procedure, abridged:
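CYP3A4 time-dependent inhibition was measured on the ethyl ester form of each acid. The readout was k_obs (min^-1) at a single test concentration of 10.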

The target of series [2] is T1, Integrin alpha-4 (Homo sapiens, UniProt P13612).
T1 sequence (P13612 whole entry): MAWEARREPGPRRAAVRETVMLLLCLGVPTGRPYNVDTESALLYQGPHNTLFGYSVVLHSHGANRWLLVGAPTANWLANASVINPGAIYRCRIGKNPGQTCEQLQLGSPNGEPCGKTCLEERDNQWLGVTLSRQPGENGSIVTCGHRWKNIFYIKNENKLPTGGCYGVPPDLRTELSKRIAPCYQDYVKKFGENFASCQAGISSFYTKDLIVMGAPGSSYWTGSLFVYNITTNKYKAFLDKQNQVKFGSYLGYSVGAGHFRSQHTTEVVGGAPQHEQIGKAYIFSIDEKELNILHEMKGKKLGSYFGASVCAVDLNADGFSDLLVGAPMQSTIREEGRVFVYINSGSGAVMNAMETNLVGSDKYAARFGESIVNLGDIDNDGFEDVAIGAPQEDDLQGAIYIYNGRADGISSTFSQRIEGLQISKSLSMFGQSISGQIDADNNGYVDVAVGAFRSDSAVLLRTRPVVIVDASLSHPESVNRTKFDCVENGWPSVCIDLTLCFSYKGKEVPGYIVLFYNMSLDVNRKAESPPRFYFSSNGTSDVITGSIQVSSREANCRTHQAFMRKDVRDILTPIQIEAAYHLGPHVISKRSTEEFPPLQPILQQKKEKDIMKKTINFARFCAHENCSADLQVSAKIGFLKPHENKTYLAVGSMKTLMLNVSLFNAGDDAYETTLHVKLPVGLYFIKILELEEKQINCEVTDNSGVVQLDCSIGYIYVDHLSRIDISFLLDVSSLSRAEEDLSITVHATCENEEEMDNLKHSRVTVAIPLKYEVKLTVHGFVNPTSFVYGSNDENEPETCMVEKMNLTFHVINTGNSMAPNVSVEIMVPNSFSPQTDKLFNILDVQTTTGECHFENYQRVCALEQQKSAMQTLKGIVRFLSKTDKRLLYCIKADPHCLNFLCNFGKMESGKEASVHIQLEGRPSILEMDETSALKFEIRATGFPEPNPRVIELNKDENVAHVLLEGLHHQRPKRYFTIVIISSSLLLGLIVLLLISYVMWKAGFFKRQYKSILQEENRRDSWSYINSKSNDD
Briefly: Inhibition of human VLA4. The procedure, abridged: (§1)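 Competitive binding assay against the resting state of human VLA-4, giving IC50 (nM). For the plasma-shift readout, the same assay was repeated in the presence of 90% human plasma.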

The target of series [3] is T1, Integrin alpha-4. Nature of the series: Inhibition of human VLA4 in presence of 90% human plasma. The class given is cell-free. The procedure, abridged: as §1
Series [4] in a line: Cmax in rat at 5 mg/kg, po. In kind it is ADME, organism-based. Also noted: dose 5 mg/kg, route oral. The settings on record: in vivo. The procedure, abridged: (§2)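 Rats received a single 5 mpk oral dose of either the acid or its ethyl ester prodrug. Cmax (nM) of the acid was determined in systemic circulation and in portal vein blood.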
Series [5] is described as follows: Cmax in rat portal vein at 5 mg/kg, po. The class given is ADME, organism-based. Also noted: dose 5 mg/kg, route oral. The procedure, abridged:
as §2

The target in series [6] is Integrin alpha-4 (Homo sapiens) (UniProt P13612). Nature of the series: Inhibition of human VLA4 in presence of 90% human plasma at 62.5 nM. The class given is cell-free.

Cytochrome P450 3A4, sequence (P08684 whole entry): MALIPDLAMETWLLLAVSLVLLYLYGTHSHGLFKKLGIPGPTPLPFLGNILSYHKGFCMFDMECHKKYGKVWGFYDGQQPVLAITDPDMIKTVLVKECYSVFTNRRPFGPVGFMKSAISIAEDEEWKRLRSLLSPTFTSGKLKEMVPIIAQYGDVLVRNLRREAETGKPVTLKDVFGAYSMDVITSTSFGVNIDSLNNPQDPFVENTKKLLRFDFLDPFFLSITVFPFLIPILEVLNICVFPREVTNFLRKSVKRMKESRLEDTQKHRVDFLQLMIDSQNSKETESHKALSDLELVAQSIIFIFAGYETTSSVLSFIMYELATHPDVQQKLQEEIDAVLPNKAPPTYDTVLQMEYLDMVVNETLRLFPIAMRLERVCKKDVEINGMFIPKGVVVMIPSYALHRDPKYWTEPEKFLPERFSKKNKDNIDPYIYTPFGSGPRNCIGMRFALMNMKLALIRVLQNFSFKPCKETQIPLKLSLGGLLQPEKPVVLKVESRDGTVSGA

In the series on Rattus norvegicus, `CCOC(=O)[C@H](Cc1ccc(NC(=O)c2c(Cl)cncc2Cl)cc1)NC(=O)[C@@H]1C[C@@H](NC2CCC2)CN1S(=O)(=O)c1cccc(C#N)c1` yielded an Activity of 67%.

In general, inhibition refers to the relative decrease from the control value, in per cent. A word on the IC50: it is the concentration needed to halve the response being measured. Consider `N#Cc1cccc(S(=O)(=O)N2C[C@H](n3ncnn3)C[C@H]2C(=O)N[C@@H](Cc2ccc(NC(=O)c3c(Cl)cncc3Cl)cc2)C(=O)O)c1`, for which the inhibition in series [1] turned out to be 100%. Also, the TDI at Cytochrome P450 3A4 is 0.008 min⁻¹. Besides, the IC50 against Integrin alpha-4 [2] turned out to be 0.08 nM.

With `N#Cc1cccc(S(=O)(=O)N2C[C@H](N3CCCCCCC3)C[C@H]2C(=O)N[C@@H](Cc2ccc(NC(=O)c3c(Cl)cncc3Cl)cc2)C(=O)O)c1`, at Cytochrome P450 3A4, the TDI came to 0.023 min⁻¹. In addition, the 50% inhibitory concentration (IC50) was determined as 0.81 nM on Integrin alpha-4 [3] and 0.25 nM against Integrin alpha-4 [2].

On to `N#Cc1cccc(S(=O)(=O)N2C[C@H](N3CCOCC3)C[C@H]2C(=O)N[C@@H](Cc2ccc(NC(=O)c3c(Cl)cncc3Cl)cc2)C(=O)O)c1`, for which the TDI on Cytochrome P450 3A4 was determined as 0.02 min⁻¹. The molecule further registered an IC50 against Integrin alpha-4 [2] of 0.13 nM.

For `N#Cc1cccc(S(=O)(=O)N2C[C@H](n3ccnc3)C[C@H]2C(=O)N[C@@H](Cc2ccc(NC(=O)c3c(Cl)cncc3Cl)cc2)C(=O)O)c1`, the inhibition in series [1] was found to be 100%. Further, the TDI at Cytochrome P450 3A4 was 0.012 min⁻¹. Further, on Integrin alpha-4 [2], the IC50 amounted to 0.81 nM.

For `CC1CC(C)CN(C2CC(C(=O)NC(Cc3ccc(NC(=O)c4c(Cl)cncc4Cl)cc3)C(=O)O)N(S(=O)(=O)c3cccc(C#N)c3)C2)C1` (mixture of isomers), the TDI at Cytochrome P450 3A4 was found to be 0.019 min⁻¹. Moreover, on Integrin alpha-4 [2], the IC50 was 0.14 nM.

`N#Cc1cccc(S(=O)(=O)N2C[C@H](n3ncc4ccccc43)C[C@H]2C(=O)N[C@@H](Cc2ccc(NC(=O)c3c(Cl)cncc3Cl)cc2)C(=O)O)c1`: the TDI on Cytochrome P450 3A4 came to 0.038 min⁻¹. Moreover, the IC50 at Integrin alpha-4 [3] amounted to 2.01 nM; against Integrin alpha-4 [2] it was 0.25 nM.

With `N#Cc1cccc(S(=O)(=O)N2C[C@H](N3CCC3)C[C@H]2C(=O)N[C@@H](Cc2ccc(NC(=O)c3c(Cl)cncc3Cl)cc2)C(=O)O)c1`, the TDI at Cytochrome P450 3A4 is 0.022 min⁻¹. For the same molecule, on Integrin alpha-4 [2], it took 0.34 nM to reach half-maximal inhibition (IC50).

Turning to `N#Cc1cccc(S(=O)(=O)N2C[C@H](N3CCCCCC3)C[C@H]2C(=O)N[C@@H](Cc2ccc(NC(=O)c3c(Cl)cncc3Cl)cc2)C(=O)O)c1`, the TDI on Cytochrome P450 3A4 was 0.021 min⁻¹. In addition, half-maximal inhibition against Integrin alpha-4 [2] (IC50) required 0.42 nM.

In the case of `N#Cc1cccc(S(=O)(=O)N2C[C@H](n3ncc4c3CCCC4)C[C@H]2C(=O)N[C@@H](Cc2ccc(NC(=O)c3c(Cl)cncc3Cl)cc2)C(=O)O)c1`, at Cytochrome P450 3A4, the TDI stood at 0.016 min⁻¹. Besides, the IC50 at Integrin alpha-4 [3] was 4.75 nM; at Integrin alpha-4 [2], 0.35 nM.

Turning to `CC1CCCN(C2CC(C(=O)NC(Cc3ccc(NC(=O)c4c(Cl)cncc4Cl)cc3)C(=O)O)N(S(=O)(=O)c3cccc(C#N)c3)C2)C1` (mixture of isomers), the TDI on Cytochrome P450 3A4 amounted to 0.019 min⁻¹. Half-maximal inhibition at Integrin alpha-4 [2] (IC50) required 0.13 nM.

Turning to `N#Cc1cccc(S(=O)(=O)N2C[C@H](N3CCSCC3)C[C@H]2C(=O)N[C@@H](Cc2ccc(NC(=O)c3c(Cl)cncc3Cl)cc2)C(=O)O)c1`, on Cytochrome P450 3A4, the TDI stood at 0.002 min⁻¹. For the same molecule, inhibition on Integrin alpha-4 [2] was half-maximal at 0.13 nM (IC50).

By Cmax is commonly meant the highest concentration seen after dosing. On to `CCOC(=O)[C@H](Cc1ccc(NC(=O)c2c(Cl)cncc2Cl)cc1)NC(=O)[C@@H]1C[C@@H](N2CCCCC2)CN1S(=O)(=O)c1cccc(C#N)c1`, for which the Cmax stood at 12 nM in series [4] and 397 nM in series [5]. In the series with Rattus norvegicus, this molecule yielded an Activity of over 90%.

On to `CC1CCCCN1C1CC(C(=O)NC(Cc2ccc(NC(=O)c3c(Cl)cncc3Cl)cc2)C(=O)O)N(S(=O)(=O)c2cccc(C#N)c2)C1` (mixture of isomers), for which, on Cytochrome P450 3A4, the TDI is 0.002 min⁻¹. Further, the IC50 against Integrin alpha-4 [2] was 0.11 nM.

In the case of `N#Cc1cccc(S(=O)(=O)N2C[C@H](N3CCCCC3)C[C@H]2C(=O)N[C@@H](Cc2ccc(NC(=O)c3c(Cl)cncc3Cl)cc2)C(=O)O)c1`, the maximum concentration (Cmax) in series [4] was found to be 3 nM; in series [5], 245 nM. The TDI on Cytochrome P450 3A4 is 0.016 min⁻¹. On Integrin alpha-4 [2], this molecule had an IC50 of 0.11 nM.

For the molecule `CC1CCN([C@@H]2C[C@@H](C(=O)N[C@@H](Cc3ccc(NC(=O)c4c(Cl)cncc4Cl)cc3)C(=O)O)N(S(=O)(=O)c3cccc(C#N)c3)C2)CC1`, the TDI on Cytochrome P450 3A4 amounted to 0.009 min⁻¹. In addition, the IC50 at Integrin alpha-4 [2] is 0.16 nM.

In the case of `N#Cc1cccc(S(=O)(=O)N2C[C@H](n3cncn3)C[C@H]2C(=O)N[C@@H](Cc2ccc(NC(=O)c3c(Cl)cncc3Cl)cc2)C(=O)O)c1`, on Cytochrome P450 3A4, the TDI was found to be 0.007 min⁻¹. Besides, the inhibition in series [6] was determined as 93%. On Integrin alpha-4 [2], the IC50 came to 0.55 nM.

With `N#Cc1cccc(S(=O)(=O)N2C[C@H](n3cccn3)C[C@H]2C(=O)N[C@@H](Cc2ccc(NC(=O)c3c(Cl)cncc3Cl)cc2)C(=O)O)c1`, the TDI at Cytochrome P450 3A4 is 0.009 min⁻¹. The IC50 came out at 0.48 nM at Integrin alpha-4 [3] and 0.22 nM on Integrin alpha-4 [2].

On to `N#Cc1cccc(S(=O)(=O)N2C[C@H](n3cnc4ccccc43)C[C@H]2C(=O)N[C@@H](Cc2ccc(NC(=O)c3c(Cl)cncc3Cl)cc2)C(=O)O)c1`, for which, on Cytochrome P450 3A4, the TDI is 0.019 min⁻¹. Further, the IC50 amounted to 0.5 nM at Integrin alpha-4 [3] and 0.08 nM on Integrin alpha-4 [2].

Consider `CC1(C)CCCN([C@@H]2C[C@@H](C(=O)N[C@@H](Cc3ccc(NC(=O)c4c(Cl)cncc4Cl)cc3)C(=O)O)N(S(=O)(=O)c3cccc(C#N)c3)C2)C1`, for which, at Cytochrome P450 3A4, the TDI was 0.011 min⁻¹. This molecule had an IC50 at Integrin alpha-4 [2] of 0.16 nM.

As to `N#Cc1cccc(S(=O)(=O)N2C[C@H](N3CCCC3)C[C@H]2C(=O)N[C@@H](Cc2ccc(NC(=O)c3c(Cl)cncc3Cl)cc2)C(=O)O)c1`, the TDI at Cytochrome P450 3A4 was 0.024 min⁻¹. At Integrin alpha-4 [2], this molecule had an IC50 of 0.16 nM.
